Data published in publication PMC10935467 (Acta Pharmaceutica Sinica. B, 2023).
Where a SMILES comes first, the peptide text is derived from it. Where no end group is shown, it is not given here. [ ]: non-standard residue; d: D form.

Assays:
[1] = test system: MC38 tumors in C57BL/6 mice; assay: MC38 tumor model, LFOP alone or combined with radiotherapy; format: in vivo, mouse
How it was run: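 In MC38 tumor-bearing C57BL/6 mice, tumors of about 100 mm3 receive local 20 Gy irradiation. Test peptide at 5.8 mg/kg is given starting the same day, with or without irradiation; saline and RT-alone groups are included. Tumor volume (½ × length × width × height) and body weight are recorded every two days for 14 days, and tumors are weighed at the end. n = 5.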

[2] = test system: H22 tumors in BALB/c mice; assay: H22 tumor model; format: in vivo, mouse; conditions: daily for 14 days, LFP-D1 3 mg/kg, LFOP 5.8 mg/kg, n = 5
How it was run: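 H22 cells (2 × 10^6) are injected subcutaneously into the right flank of six-week-old female BALB/c mice. Dosing is daily once tumors reach about 50 mm3: 3 mg/kg, 2.5 mg/kg, both combined, or 5.8 mg/kg of the fused peptide (equimolar to 3 mg/kg). Tumor volume (½ × length × width × height) and body weight are recorded every two days over 14 days of treatment.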

human LAG-3/FGL1 = biological target: T1, human LAG-3/FGL1 (Homo sapiens, UniProt P18627); assay: Blocking assay of hLAG-3/hFGL1 interaction on CHO-K1-hLAG-3 cells; format: binding; conditions: 100 μmol/L, n = 3, compared with LFP-D1
T1 sequence (P18627 23-525): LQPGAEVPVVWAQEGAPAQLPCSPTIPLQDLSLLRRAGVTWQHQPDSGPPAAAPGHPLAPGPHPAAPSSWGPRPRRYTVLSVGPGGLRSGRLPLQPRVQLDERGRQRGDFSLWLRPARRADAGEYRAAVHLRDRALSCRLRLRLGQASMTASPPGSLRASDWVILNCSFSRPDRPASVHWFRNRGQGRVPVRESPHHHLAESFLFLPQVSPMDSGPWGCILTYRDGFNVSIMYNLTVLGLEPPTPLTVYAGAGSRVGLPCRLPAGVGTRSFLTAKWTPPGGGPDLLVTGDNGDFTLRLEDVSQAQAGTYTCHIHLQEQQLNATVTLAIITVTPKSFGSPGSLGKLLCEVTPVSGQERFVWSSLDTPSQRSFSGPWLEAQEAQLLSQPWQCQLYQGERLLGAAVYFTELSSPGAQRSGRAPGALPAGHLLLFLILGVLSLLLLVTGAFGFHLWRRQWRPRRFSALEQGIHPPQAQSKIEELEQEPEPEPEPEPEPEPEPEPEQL
How it was run: (§1)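 Cells stably expressing human (CHO-K1-hLAG-3) or mouse (CHO-K1-mLAG-3) LAG-3 are pre-incubated with test peptide at graded concentrations for 30 min at 4 °C. Recombinant FGL1-Fc of the matching species is then added for 30 min at 4 °C, followed by PE anti-human IgG1 (anti-Fc). MFI is read by flow cytometry. Blocking % = (MFI no-peptide control − MFI peptide)/MFI no-peptide control × 100. Cells given only anti-Fc-PE serve as background. IC50 is taken from dose–response curves.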

hPD-1/hPD-L1 = hPD-1/hPD-L1 (Homo sapiens, UniProt Q9NZQ7); assay: Blocking assay of hPD-1/hPD-L1 interaction; format: binding; conditions: 100 μmol/L, n = 3, compared with OPBP-1(8–12)
[3] = In vivo toxicity analysis in MC38 tumor-bearing mice; parameters: species or system mouse
mouse LAG-3/FGL1 = biological target: T2, mouse LAG-3/FGL1 (Mus musculus, UniProt Q61790); assay: Blocking assay of mLAG-3/mFGL1 interaction on CHO-K1-mLAG-3 cells; format: binding
T2 sequence (Q61790 24-521): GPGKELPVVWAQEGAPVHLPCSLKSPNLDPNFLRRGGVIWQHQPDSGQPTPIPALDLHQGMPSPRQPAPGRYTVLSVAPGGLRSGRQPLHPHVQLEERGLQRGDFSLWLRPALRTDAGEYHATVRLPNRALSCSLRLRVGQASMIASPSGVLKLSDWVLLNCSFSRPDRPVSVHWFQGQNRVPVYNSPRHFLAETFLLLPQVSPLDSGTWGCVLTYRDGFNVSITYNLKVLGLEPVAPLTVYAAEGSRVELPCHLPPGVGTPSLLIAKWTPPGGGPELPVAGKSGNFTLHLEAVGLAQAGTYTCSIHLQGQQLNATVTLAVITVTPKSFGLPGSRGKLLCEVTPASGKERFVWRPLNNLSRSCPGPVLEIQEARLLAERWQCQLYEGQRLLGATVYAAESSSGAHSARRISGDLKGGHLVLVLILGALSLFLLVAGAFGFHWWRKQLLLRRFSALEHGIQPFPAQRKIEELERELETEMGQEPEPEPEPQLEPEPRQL
How it was run: as §1

mouse LAG-3-His protein = biological target: T3, mouse LAG-3-His protein (Mus musculus, UniProt Q61790); assay: MST binding affinity to mLAG-3
T3 sequence (Q61790 24-521): T2 sequence (Q61790 24-521)
How it was run: (§2)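 His-tagged LAG-3 (human or mouse) is labeled with RED-tris-NTA 2nd-generation dye. Test peptide is serially diluted in PBST (0.05% Tween-20) and mixed with an equal volume of labeled protein at room temperature for 5 min. Samples are loaded into capillaries for microscale thermophoresis, and KD is fitted from the dose–response curves.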

Human LAG-3-His protein = biological target: T4, Human LAG-3-His protein (Homo sapiens, UniProt P18627); assay: MST binding affinity to hLAG-3
T4 sequence (P18627 23-525): T1 sequence (P18627 23-525)
How it was run: as §2

[4] = LFP-D1 treatment vs normal saline, n = 5

Sequence of hPD-1/hPD-L1 (Q9NZQ7 19-239 limits assumed): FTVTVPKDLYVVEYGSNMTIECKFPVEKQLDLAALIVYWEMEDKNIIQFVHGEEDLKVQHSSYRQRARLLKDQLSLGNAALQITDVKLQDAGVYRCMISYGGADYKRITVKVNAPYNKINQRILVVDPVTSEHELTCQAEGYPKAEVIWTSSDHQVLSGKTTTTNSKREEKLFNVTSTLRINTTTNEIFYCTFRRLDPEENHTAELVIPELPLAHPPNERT

Compound | Tumor progression of MC38 tumors ([1]; LFOP 5.8 mg/kg alone, 14 days, n = 5) | Tumor growth of MC38 tumors ([1]; LFOP 5.8 mg/kg combined with RT (local 20 Gy), 14 days, n = 5) | Tregs after treatment ([1]; treatment with LFOP, data not shown) | Tumor growth in H22 tumor model [2] | Blocking efficacy on hLAG-3/hFGL1 interaction (human LAG-3/FGL1) | Blocking efficacy on hPD-1/hPD-L1 interaction (hPD-1/hPD-L1) | Histopathology of major organs (H&E staining) ([3]; heart, liver, spleen, lung, kidney after treatment with LFOP, RT or both) | Body weight of the mice among groups at ultimate time ([3]; normal saline, RT 20 Gy, LFOP 5.8 mg/kg, LFOP + RT, 14 days, n = 5) | ALT and AST levels in serum ([3]; normal saline, RT 20 Gy, LFOP 5.8 mg/kg, LFOP + RT, n = 5) | IC50 (mouse LAG-3/FGL1) [µM] | Kd (mouse LAG-3-His protein) [µM] | Kd (Human LAG-3-His protein) [µM] | Liver index ([3]; LFP-D1 treatment vs normal saline, liver weight (mg) to body weight (g), n = 5) | ALT level in mice serum [3, 4] | AST level in mice serum [3, 4]
CSCC[C@@H](N)C(=O)N[C@@H](Cc1c[nH]cn1)C(=O)N[C@@H](CCCNC(=N)N)C(=O)N1CCC[C@H]1C(=O)N1CCC[C@H]1C(=O)N[C@@H](CO)C(=O)N[C@@H](C(=O)NCC(=O)N[C@@H](CO)C(=O)N[C@H](CCCNC(=N)N)C(=O)N[C@@H](C(=O)N[C@H](Cc1ccc(O)cc1)C(=O)N[C@H](CO)C(=O)N[C@H](Cc1ccccc1)C(=O)O)C(C)C)[C@H](C)O [LFOP] (H-[dM]HRPPS[dT]GS[dR][dV][dY][dS][dF]-OH; N-terminus and C-terminus assumed) | slowed tumor progression | effectively controlled tumor growth even partial regression | decreased | significantly inhibited the tumor growth | in line with its parental peptide | in line with its parental peptide | no abnormalities | no significant differences | indiscriminate |  |  |  |  |  | 
CSCC[C@@H](N)C(=O)N[C@@H](Cc1c[nH]cn1)C(=O)N[C@@H](CCCNC(=N)N)C(=O)N1CCC[C@H]1C(=O)N1CCC[C@H]1C(=O)N[C@@H](CO)C(=O)N[C@@H](C(=O)O)[C@H](C)O [LFP-D1] (H-[dM]HRPPS[dT]-OH) |  |  |  |  |  |  |  |  |  | 17.5 ± 2.2 | 10.9 ± 3.3 | 15.7 ± 6.7 | no significant difference | no significant difference | no significant difference
MHRPPST [LFP-6] |  |  |  |  |  |  |  |  |  | 47.2 ± 2.2 | 14.6 ± 3.3 | 16.1 ± 5.5 |  |  | 
